Assay [1] has as its system Bcap37. Kind of assay: Cytotoxicity against human Bcap37 cells after 48 hrs by MTT assay. The class given is functional, cell-based. In short, it runs like this:
(§1)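 Tumor cells in log phase in RPMI 1640 + 10% FBS, seeded at 3×10^4 cells mL-1 and incubated 24 h (37 °C, 5% CO2). Test samples added at pre-set concentrations (6 wells each), doxorubicin as reference; 48 h exposure. MTT (2.5 mg·mL-1 in PBS) added for 4 h, formazan dissolved in DMSO, A570 read.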
In general terms: Tetrazolium dyes change colour on reduction, which living cells bring about.

Assay [2] is described as follows: Cytotoxicity against human MGC803 cells after 48 hrs by MTT assay. The class given is functional, cell-based, MGC-803. The gist of the method: as §1
A short description of assay [3]: Cytotoxicity against human PC3 cells after 48 hrs by MTT assay. The class given is functional, cell-based, PC-3. The gist of the method: as §1
Assay [4] relates to HepG2. Kind of assay: Cytotoxicity against human HepG2 cells after 48 hrs by MTT assay. The class given is functional, cell-based. The gist of the method: as §1
Assay [5] deals with Telomerase reverse transcriptase (Homo sapiens, UniProt O14746). Kind of assay: Inhibition of telomerase in human MGC-803 cells after 24 hrs by TRAP-PCR-ELISA assay. The class given is cell-based. In short, it runs like this: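 Cells lysed in RIPA on ice for 30 min; extract incubated with TRAP mix at 25 °C for 30 min, then 35 PCR cycles. Products hybridized to DIG probe, captured on streptavidin, detected with peroxidase anti-DIG at 490 nm; mean±SD.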
A general note: An ELISA detects its analyte on a solid surface through an enzyme-linked reagent.

The nature of assay [6]: Cytotoxicity against human GES-1 cells after 48 hrs by MTT assay. The class given is cell-based. The note with it: GES1, 48 h. In short, it runs like this:
(§2)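 Human normal gastric mucosa GES-1 and liver L-02 cells; MTT assay; IC50 expressed in mM as mean of triplicate experiments.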

The nature of assay [7]: Cytotoxicity against human L02 cells after 48 hrs by MTT assay. The class given is cell-based. The following applies: L02, 48 h. In short, it runs like this:
as §2

Where [8] appears, read: Homo sapiens, Bcap37, 48 h, read-out: IC50.
Where [9] appears, read: Homo sapiens, MGC-803, 48 h, read-out: IC50.
[10] abbreviates: Homo sapiens, PC-3, 48 h, read-out: IC50.
Setting [11] is: Homo sapiens, HepG2, 48 h, read-out: IC50.

Telomerase reverse transcriptase, sequence (O14746 whole entry): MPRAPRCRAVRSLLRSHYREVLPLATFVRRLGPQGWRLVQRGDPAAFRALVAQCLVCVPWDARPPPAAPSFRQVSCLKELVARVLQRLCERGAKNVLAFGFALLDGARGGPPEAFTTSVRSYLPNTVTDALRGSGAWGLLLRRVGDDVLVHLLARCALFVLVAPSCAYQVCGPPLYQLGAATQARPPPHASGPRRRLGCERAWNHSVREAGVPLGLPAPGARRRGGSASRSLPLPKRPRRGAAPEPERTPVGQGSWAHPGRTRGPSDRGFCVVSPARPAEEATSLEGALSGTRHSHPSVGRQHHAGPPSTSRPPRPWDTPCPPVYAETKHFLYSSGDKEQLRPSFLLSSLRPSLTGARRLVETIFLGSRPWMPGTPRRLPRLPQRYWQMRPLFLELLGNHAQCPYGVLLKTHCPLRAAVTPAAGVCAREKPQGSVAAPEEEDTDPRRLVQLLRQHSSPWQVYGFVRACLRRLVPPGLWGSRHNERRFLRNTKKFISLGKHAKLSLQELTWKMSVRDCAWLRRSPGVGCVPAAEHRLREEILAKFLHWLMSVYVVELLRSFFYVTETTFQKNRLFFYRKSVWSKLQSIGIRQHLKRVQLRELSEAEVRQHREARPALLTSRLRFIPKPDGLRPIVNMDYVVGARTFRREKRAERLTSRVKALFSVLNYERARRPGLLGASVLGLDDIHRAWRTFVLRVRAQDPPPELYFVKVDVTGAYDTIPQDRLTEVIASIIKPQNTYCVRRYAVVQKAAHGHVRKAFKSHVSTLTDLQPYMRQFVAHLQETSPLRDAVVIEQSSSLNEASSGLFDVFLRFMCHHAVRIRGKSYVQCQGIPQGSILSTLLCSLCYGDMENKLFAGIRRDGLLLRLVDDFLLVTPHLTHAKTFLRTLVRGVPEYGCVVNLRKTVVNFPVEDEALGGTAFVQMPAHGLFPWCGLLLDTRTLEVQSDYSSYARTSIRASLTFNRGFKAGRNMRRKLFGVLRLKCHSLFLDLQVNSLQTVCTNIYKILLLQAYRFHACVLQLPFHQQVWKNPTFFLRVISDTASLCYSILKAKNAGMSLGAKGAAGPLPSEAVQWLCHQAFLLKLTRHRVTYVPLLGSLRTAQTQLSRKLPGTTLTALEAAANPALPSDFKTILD

Broadly, the IC50 is the midpoint of a concentration-inhibition curve. With `O=c1oc2ccccc2cc1C1=NN(S(=O)(=O)c2ccc([N+](=O)[O-])cc2)C(c2ccccc2)C1` (stereo unspecified), the IC50 in assay [1] (setting [8]) was 37 µM; in assay [2] (setting [9]), 41.2 µM; in assay [3] (setting [10]), 46.6 µM; in assay [4] (hepg2), “Not Active”; in assay [5], 31.3 µM.
As to `CNCC(=O)N1N=C(c2cc3ccccc3oc2=O)CC1c1ccccc1` (stereo unspecified), the IC50 turned out to be 4.22 µM in assay [1] (setting [8]); 12.8 µM in assay [2] (setting [9]); 2.3 µM in assay [3] (setting [10]); 24 µM in assay [4] (setting [11]); 3.15 µM in assay [5].
`C=CCN(CC=C)CC(=O)N1N=C(C)CC1c1cc(Br)ccc1O` (stereo unspecified): the half-maximal inhibitory concentration (IC50) stood at 4.95 µM in assay [1] (setting [8]); 10.2 µM in assay [2] (setting [9]); 3.09 µM in assay [3] (setting [10]); 7.87 µM in assay [4] (setting [11]); 11.8 µM in assay [5].
The matching figures for `CC(=O)Oc1ccccc1C1CC(C)=NN1C(=O)CN1CCC(C(C)=O)CC1` (stereo unspecified): 20.1 µM, 4.12 µM, 6.8 µM, 7.8 µM and 3.54 µM.
In the same order, the values of `COc1ccccc1C1CC(C)=NN1C(=O)CN1CCC(OC)CC1` (stereo unspecified) are 18.8 µM, 9.55 µM, 27.2 µM, 22 µM and 8.4 µM.
In the same order, the values of `CC1=NN(C(=O)CCl)C(c2cc(Br)cc(Br)c2O)C1` (stereo unspecified) are 51.1 µM, 4.91 µM, 5.82 µM, 3.35 µM and 3.68 µM.
In the case of `O=C(CN1CCC(c2ccccc2)CC1)N1N=C(c2cc3ccccc3oc2=O)CC1c1ccccc1` (stereo unspecified), the half-inhibitory concentration (IC50) entry in assay [1] (bcap37) is “Not Active”; in assay [2] (mgc-803), “Not Active”; in assay [3] (pc-3), “Not Active”; in assay [4] (hepg2), “Not Active”; in assay [5] it was 35.7 µM.
For the compound `NC(=O)C1CCN(CC(=O)N2N=C(c3cc4ccccc4oc3=O)CC2c2ccccc2)CC1` (stereo unspecified), the 50% inhibitory concentration (IC50) in assay [1] (setting [8]) stood at 18.5 µM; in assay [2] (setting [9]), 21.5 µM; in assay [3] (setting [10]), 8.31 µM; in assay [4] (setting [11]) it was 19.3 µM; in assay [5], 31.2 µM.
The matching figures for `COc1ccc(NCC(=O)N2N=C(C)CC2c2ccccc2O)cc1` (stereo unspecified): 45.5 µM, 9.87 µM, 51.6 µM, 39.1 µM and 22.3 µM.
In the same order, the values of `O=C(CN1CCOCC1)N1N=C(c2cc3ccccc3oc2=O)CC1c1ccccc1C(F)(F)F` (stereo unspecified) are 14.2 µM, 10 µM, 12.1 µM, 21 µM and 3.03 µM.
Take `CC(=O)Oc1ccccc1C1CC(C)=NN1C(=O)CN1CCCCC1C` (stereo unspecified): the IC50 is 17.9 µM in assay [1] (setting [8]); 5.14 µM in assay [2] (setting [9]); 11.1 µM in assay [3] (setting [10]); “Not Active” in assay [4] (hepg2); 6.2 µM in assay [5].
On to `CC[N+](C)(CC)CC(=O)N1N=C(C)CC1c1ccccc1OC` (stereo unspecified), for which the IC50 in assay [1] (setting [8]) worked out at 5.15 µM; in assay [2] (setting [9]), 3.32 µM; in assay [3] (setting [10]), 4.17 µM; in assay [4] (setting [11]) it was 3.67 µM; in assay [5], 3.44 µM.
On to `CCNCC(=O)N1N=C(c2cc3ccccc3oc2=O)CC1c1ccccc1` (stereo unspecified), for which the IC50 in assay [1] (setting [8]) worked out at 6.49 µM; in assay [2] (setting [9]), 26.6 µM; in assay [3] (setting [10]), 5.58 µM; in assay [4] (setting [11]), 30.6 µM; in assay [5], 6.68 µM.
For `CC1=NN(S(=O)(=O)c2ccc([N+](=O)[O-])cc2)C(c2cc(Cl)ccc2O)C1` (stereo unspecified), the IC50 was 52.3 µM in assay [1] (setting [8]); “Not Active” in assay [2] (mgc-803); 44.2 µM in assay [3] (setting [10]); “Not Active” in assay [4] (hepg2); 41.2 µM in assay [5].
On to `CC(C)CNCC(=O)N1N=C(c2cc3ccccc3oc2=O)CC1c1ccccc1` (stereo unspecified), for which the IC50 came to 6.3 µM in assay [1] (setting [8]); 29.7 µM in assay [2] (setting [9]); 1.92 µM in assay [3] (setting [10]); 9.97 µM in assay [4] (setting [11]); 3.17 µM in assay [5].
In the same order, the values of `CC(=O)Oc1ccccc1C1CC(C)=NN1C(=O)CN1CCCCC1` (stereo unspecified) are 12.8 µM, 4.89 µM, 4.07 µM, 19 µM and 2.12 µM.
Consider `O=C(c1ccccc1)N1N=C(c2cc3ccccc3oc2=O)CC1c1ccccc1` (stereo unspecified), for which the IC50 is 32.2 µM in assay [1] (setting [8]); 12.7 µM in assay [2] (setting [9]); 5.87 µM in assay [3] (setting [10]); 36.6 µM in assay [4] (setting [11]); 8.74 µM in assay [5].
The matching figures for `CCC(=O)N1N=C(c2cc3ccccc3oc2=O)CC1c1ccccc1` (stereo unspecified): 46.3 µM, 5.3 µM, 4.37 µM, 9.61 µM and 3.63 µM.
On to `CCCCCCN(CCCCCC)CC(=O)N1N=C(c2cc3ccccc3oc2=O)CC1c1ccccc1C(F)(F)F` (stereo unspecified), for which the half-inhibitory concentration (IC50) is 12.2 µM in assay [1] (setting [8]); 6.87 µM in assay [2] (setting [9]); 6.03 µM in assay [3] (setting [10]); 12 µM in assay [4] (setting [11]); 4.77 µM in assay [5].
With `CC(=O)Oc1ccccc1C1CC(C)=NN1C(=O)CCl` (stereo unspecified), the IC50 in assay [1] (setting [8]) came to 6.81 µM; in assay [6] it was 1840 µM; in assay [2] (setting [9]), 3.01 µM; in assay [3] (setting [10]) it was 3.58 µM; in assay [7], 2530 µM; in assay [4] (setting [11]), 2.52 µM. For the same compound, the half-maximal inhibitory concentration (IC50) in assay [5] stood at 1.27 µM.
As to `CC(=O)Oc1ccccc1C1CC(C)=NN1C(=O)CN1CCC(O)CC1` (stereo unspecified), the IC50 in assay [1] (setting [8]) was determined as 9.8 µM; in assay [6], 2510 µM; in assay [2] (setting [9]), 3.51 µM; in assay [3] (setting [10]) it was 25.6 µM; in assay [7], 2230 µM; in assay [4] (setting [11]), 12.3 µM. For the same compound, the IC50 in assay [5] turned out to be 5.69 µM.
For the compound `CCC(=O)N1N=C(C)CC1c1cc(Br)cc(Br)c1O` (stereo unspecified), the IC50 came out at 40.1 µM in assay [1] (setting [8]); 38.6 µM in assay [2] (setting [9]); 28.6 µM in assay [3] (setting [10]); 41.4 µM in assay [4] (setting [11]); 18.1 µM in assay [5].
The matching figures for `CC(=O)Oc1ccccc1C1CC(C)=NN1C(=O)CN1CCCC1` (stereo unspecified): 5.21 µM, 6.51 µM, 6.21 µM, 5.09 µM and 6.3 µM.
For `CC1=NN(C(=O)CN2CCN(C)CC2)C(c2ccccc2O)C1` (stereo unspecified), the 50% inhibitory concentration (IC50) in assay [1] (setting [8]) was 6.21 µM; in assay [2] (setting [9]), 7.85 µM; in assay [3] (setting [10]), 11.8 µM; in assay [4] (hepg2), “Not Active”; in assay [5], 2.1 µM.
Take `O=C(CCl)N1N=C(c2cc3ccccc3oc2=O)CC1c1ccccc1` (stereo unspecified): the IC50 amounted to 26.7 µM in assay [1] (setting [8]); 2110 µM in assay [6]; 2.02 µM in assay [2] (setting [9]); 2.98 µM in assay [3] (setting [10]); 1280 µM in assay [7]; 2.98 µM in assay [4] (setting [11]). The compound further showed an IC50 in assay [5] of 2.27 µM.
Turning to `O=C(c1ccccc1Cl)N1N=C(c2cc3ccccc3oc2=O)CC1c1ccccc1` (stereo unspecified), the IC50 in assay [1] (setting [8]) was determined as 9.3 µM; in assay [2] (setting [9]), 6.64 µM; in assay [3] (setting [10]), 6.37 µM; in assay [4] (setting [11]) it was 5.44 µM; in assay [5], 13.1 µM.
Take `COc1ccccc1C1CC(C)=NN1C(=O)CN(C(C)C)C(C)C` (stereo unspecified): the IC50 in assay [1] (setting [8]) was 34.2 µM; in assay [2] (setting [9]) it was 21.5 µM; in assay [3] (setting [10]), 5.2 µM; in assay [4] (setting [11]), 8.4 µM; in assay [5] it was 14.2 µM.
In the same order, the values of `CC(C)NCC(=O)N1N=C(c2cc3ccccc3oc2=O)CC1c1ccccc1` (stereo unspecified) are 2.21 µM, 10.3 µM, 1.87 µM, 6 µM and 3.52 µM.
In the same order, the values of `O=C(CN1CCSCC1)N1N=C(c2cc3ccccc3oc2=O)CC1c1ccccc1` (stereo unspecified) are 8.2 µM, 10.3 µM, 4 µM, 8.96 µM and 3.3 µM.
Turning to `CC1=NN(C(=O)CCc2ccccc2)C(c2ccccc2O)C1` (stereo unspecified), the IC50 in assay [1] (setting [8]) was 25.7 µM; in assay [2] (setting [9]) it was 24.1 µM; in assay [3] (setting [10]), 9.38 µM; in assay [4] (setting [11]), 20.6 µM; in assay [5] it was 11 µM.
As for `CCCN(CCC)CC(=O)N1N=C(C)CC1c1cc(Br)ccc1O` (stereo unspecified), the concentration for half-maximal inhibition (IC50) in assay [1] (setting [8]) was 15.3 µM; in assay [2] (setting [9]), 20.2 µM; in assay [3] (setting [10]), 19 µM; in assay [4] (setting [11]), 9.81 µM; in assay [5] it was 9.94 µM.
Consider `CC1=NN(C(=O)COc2ccc(Cl)cc2)C(c2ccccc2O)C1` (stereo unspecified), for which the half-inhibitory concentration (IC50) entry in assay [1] (bcap37) is “Not Active”; in assay [2] (mgc-803), “Not Active”; in assay [3] (setting [10]) it was 38.8 µM; in assay [4] (hepg2) it was “Not Active”; in assay [5], 54.4 µM.
As to `CCCNCC(=O)N1N=C(c2cc3ccccc3oc2=O)CC1c1ccccc1` (stereo unspecified), the concentration for half-maximal inhibition (IC50) in assay [1] (setting [8]) came out at 25.2 µM; in assay [2] (setting [9]), 4.88 µM; in assay [3] (setting [10]), 7.27 µM; in assay [4] (setting [11]), 10.8 µM; in assay [5], 9.32 µM.
`COc1ccccc1C1CC(C)=NN1C(=O)C[N+]1(C)CCCC1` (stereo unspecified): the IC50 in assay [1] (setting [8]) amounted to 9.98 µM; in assay [2] (setting [9]), 12.2 µM; in assay [3] (setting [10]) it was 11.2 µM; in assay [4] (setting [11]), 32.2 µM; in assay [5], 11 µM.

The values are drawn from ChEMBL document CHEMBL3785019, “Dihydropyrazole derivatives as telomerase inhibitors: Structure-based design, synthesis, SAR and anticancer evaluation in vitro and in vivo” (Eur J Med Chem, 2016).
